In assay [1] the test system is MCF7. As to the kind of experiment: Induction of apoptosis in human MCF7 cells assessed as late apoptotic cells level at 1 uM incubated for 24 hrs by Annexin V PI/FITC staining based flow cytometry (reference value: 9%). Type of assay: functional. A general note: In flow cytometry, cells or beads pass a laser one at a time.
The target in assay [2] is Rhodopsin kinase GRK1 (Homo sapiens) (UniProt Q15835). As to the kind of experiment: Inhibition of GRK1 (unknown origin) at 10 uM using [33P]-ATP after 20 to 40 mins by scintillation counting method.
The target of assay [3] is Epidermal growth factor receptor (Homo sapiens) (UniProt P00533). As to the kind of experiment: Inhibition of EGFR (unknown origin) at 10 uM using [33P]-ATP after 20 to 40 mins by scintillation counting method.
The subject of assay [4] is MCF7. As to the kind of experiment: Induction of apoptosis in human MCF7 cells assessed as early apoptotic cells level at 10 uM incubated for 24 hrs by Annexin V PI/FITC staining based flow cytometry (reference value: 17.4%). In kind it is functional.
The subject of assay [5] is MCF7. As to the kind of experiment: Induction of apoptosis in human MCF7 cells assessed as viable cells level at 5 uM incubated for 24 hrs by Annexin V PI/FITC staining based flow cytometry (reference value: 72.3%). In kind it is functional.
The test system of assay [6] is A549. As to the kind of experiment: Induction of apoptosis in human A549 cells assessed as caspe-3/7 activation at 5 to 20 uM incubated for 24 hrs by Caspase-Glo 3/7 luminescence assay. In kind it is functional, cell-based. The method in brief: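 A549 cells plated at 1 x 10^4 per well and allowed 24 h to settle. Medium removed, then compounds added for 24 h at 5, 10 and 20 μM. Vehicle controls received equivalent DMSO. Caspase-3/7 activity read by Caspase-Glo 3/7 luminescence (RLU). Mean ± S.D. (n = 5), experiment done 3 times. Compared with vehicle by one-way ANOVA with Dunnett's test.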

Assay [7] concerns the target Glycogen synthase kinase-3 alpha (Homo sapiens) (UniProt P49840). As to the kind of experiment: Inhibition of GSK3alpha (unknown origin) at 10 uM using [33P]-ATP after 20 to 40 mins by scintillation counting method.
The test system of assay [8] is A549. As to the kind of experiment: Growth inhibition of human A549 cells by MTT assay. Type of assay: functional, cell-based. In outline:
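MTT viability. Cells seeded for 24 h, then exposed to compound for 48 h in DMEM/F-12 or DMEM with 5% FBS. Vehicle controls received matching DMSO. MTT added at 0.5 mg/mL for 3 h at 37 °C. Formazan dissolved in DMSO and absorbance read at 570 nm.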
Background: Tetrazolium dyes change colour on reduction, which living cells bring about.

Drawing on ChEMBL document CHEMBL4043222, “Pyrrolizines: Design, synthesis, anticancer evaluation and investigation of the potential mechanism of action” (Bioorg Med Chem, 2017), this text covers Activity, inhibition and IC50 for 1 molecule.

Each structure is given as a SMILES string. Activity calls are given as the source filed them. The rule behind the calls is not given here.

For orientation: inhibition means the drop in the measured response relative to a control, in per cent. In general, IC50 refers to the concentration that gives 50% inhibition. A high value points to lower potency.

Sequence of Rhodopsin kinase GRK1 (Homo sapiens) (Q15835 whole entry): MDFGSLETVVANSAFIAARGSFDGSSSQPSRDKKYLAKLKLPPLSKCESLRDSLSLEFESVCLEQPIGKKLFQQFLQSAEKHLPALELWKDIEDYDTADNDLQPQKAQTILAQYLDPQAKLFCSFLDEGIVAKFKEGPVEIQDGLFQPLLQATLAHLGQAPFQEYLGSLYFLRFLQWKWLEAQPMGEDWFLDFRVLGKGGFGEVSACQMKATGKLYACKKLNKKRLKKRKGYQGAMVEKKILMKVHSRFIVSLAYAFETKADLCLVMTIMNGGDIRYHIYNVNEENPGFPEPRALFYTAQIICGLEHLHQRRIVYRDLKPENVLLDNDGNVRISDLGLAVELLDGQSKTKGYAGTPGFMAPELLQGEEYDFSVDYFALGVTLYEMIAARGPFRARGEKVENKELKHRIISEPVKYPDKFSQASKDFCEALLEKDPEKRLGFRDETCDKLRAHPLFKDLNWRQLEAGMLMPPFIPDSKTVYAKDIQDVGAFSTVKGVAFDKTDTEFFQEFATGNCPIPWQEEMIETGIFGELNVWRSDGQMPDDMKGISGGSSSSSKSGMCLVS
Sequence of Epidermal growth factor receptor (Homo sapiens) (P00533 whole entry): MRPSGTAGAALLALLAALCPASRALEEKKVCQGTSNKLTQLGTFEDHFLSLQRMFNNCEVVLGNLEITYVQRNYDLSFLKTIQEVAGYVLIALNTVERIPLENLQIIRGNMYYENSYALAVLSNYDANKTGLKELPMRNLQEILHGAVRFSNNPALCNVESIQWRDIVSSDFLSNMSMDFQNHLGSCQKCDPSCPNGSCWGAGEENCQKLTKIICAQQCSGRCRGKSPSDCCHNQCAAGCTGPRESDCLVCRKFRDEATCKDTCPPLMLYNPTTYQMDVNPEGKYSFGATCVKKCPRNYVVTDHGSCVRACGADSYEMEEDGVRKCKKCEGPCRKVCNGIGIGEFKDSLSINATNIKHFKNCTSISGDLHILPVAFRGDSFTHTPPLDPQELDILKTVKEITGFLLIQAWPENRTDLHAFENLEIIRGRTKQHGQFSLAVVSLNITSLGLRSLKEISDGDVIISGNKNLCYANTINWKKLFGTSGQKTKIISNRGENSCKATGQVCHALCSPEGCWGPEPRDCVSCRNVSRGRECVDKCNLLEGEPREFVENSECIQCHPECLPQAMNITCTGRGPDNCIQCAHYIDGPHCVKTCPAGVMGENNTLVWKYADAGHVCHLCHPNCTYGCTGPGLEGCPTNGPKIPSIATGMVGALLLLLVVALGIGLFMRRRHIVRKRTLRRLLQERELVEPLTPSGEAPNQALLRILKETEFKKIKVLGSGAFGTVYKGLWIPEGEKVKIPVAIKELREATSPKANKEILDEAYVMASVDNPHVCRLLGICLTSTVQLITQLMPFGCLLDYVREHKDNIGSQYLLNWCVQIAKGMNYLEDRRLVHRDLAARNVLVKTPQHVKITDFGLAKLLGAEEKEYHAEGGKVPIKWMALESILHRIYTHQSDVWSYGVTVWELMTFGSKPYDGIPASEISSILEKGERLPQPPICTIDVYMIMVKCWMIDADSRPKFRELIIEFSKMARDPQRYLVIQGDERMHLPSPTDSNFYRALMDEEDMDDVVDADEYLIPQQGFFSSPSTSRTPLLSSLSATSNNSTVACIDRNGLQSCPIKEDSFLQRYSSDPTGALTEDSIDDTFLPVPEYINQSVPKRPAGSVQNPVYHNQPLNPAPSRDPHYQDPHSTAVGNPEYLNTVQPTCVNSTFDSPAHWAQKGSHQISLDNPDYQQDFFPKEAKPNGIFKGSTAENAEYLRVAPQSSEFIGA
Sequence of Glycogen synthase kinase-3 alpha (Homo sapiens) (P49840 2-483 limits assumed): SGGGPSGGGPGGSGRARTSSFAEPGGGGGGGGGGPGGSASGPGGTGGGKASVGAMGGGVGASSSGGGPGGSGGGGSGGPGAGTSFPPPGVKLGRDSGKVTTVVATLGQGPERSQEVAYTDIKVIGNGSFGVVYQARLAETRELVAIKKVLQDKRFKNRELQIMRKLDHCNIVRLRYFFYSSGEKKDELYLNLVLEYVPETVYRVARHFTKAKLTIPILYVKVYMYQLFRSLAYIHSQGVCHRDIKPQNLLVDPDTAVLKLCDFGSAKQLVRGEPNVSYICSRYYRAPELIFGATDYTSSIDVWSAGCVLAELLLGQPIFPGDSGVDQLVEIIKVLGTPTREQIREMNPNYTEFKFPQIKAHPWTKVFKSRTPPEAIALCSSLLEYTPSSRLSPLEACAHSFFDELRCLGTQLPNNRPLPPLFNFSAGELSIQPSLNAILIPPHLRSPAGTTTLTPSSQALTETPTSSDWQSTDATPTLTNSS

For `Cc1ccc(NC(=O)c2c(N=Cc3ccc4ccccc4c3)c(C#N)c3n2CCC3)cc1`, the Activity is recorded as 10.7% in the assay on MCF7 [1], 24.2% with MCF7 [4] and 66.9% in the assay on MCF7 [5]. Also, the inhibition in assay [2] was 7%; in assay [3], -47%; in assay [7], -5%. Besides, the result with A549 [6] was Active. In the assay with A549 [8], this molecule registered a half-inhibitory concentration (IC50) of 3.24 µM.
